Assay results as given in ChEMBL document CHEMBL1123867, “Anticonvulsant O-alkyl sulfamates. 2,3:4,5-Bis-O-(1-methylethylidene)-beta-D-fructopyranose sulfamate and related compounds” (1987).
The source made the active and inactive calls. The rule behind the calls is not given here.

Columns and labels:
[1] = tested on: Mus musculus; test: Anticonvulsant activity was determined as percentage of block of the hind-limb tonic-extensor seizure caused by application of an electric shock to mice via corneal electrodes at 240 min by 200 mg/kg peroral dose; type: functional; details: route oral
In short: (§1)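 Supramaximal electroshock: 50-mA current (60 Hz, 0.20 s) via corneal electrodes induced hind-limb tonic extension; inhibition of this component scored as activity. Mice dosed ip and/or po in aqueous solution or suspension (ca. 0.1% Tween 80, distilled water). Tested at 30, 60, 120 and 240 min (sometimes 45 min); ten mice per time point.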

[2] = tested on: Mus musculus; test: Anticonvulsant activity was determined as percentage of block of the hind-limb tonic-extensor seizure caused by application of an electric shock to mice via corneal electrodes at 60 min by 100 mg/kg intraperitoneal dose; type: functional; in short: as §1
[3] = tested on: Mus musculus; test: Anticonvulsant activity following p.o. administration by standard maximal electroshock test in mice.; type: functional; details: po; in short: as §1
[4] = tested on: Mus musculus; test: Anticonvulsant activity was determined as percentage of block of the hind-limb tonic-extensor seizure caused by application of an electric shock to mice via corneal electrodes at 120 min by 100 mg/kg intraperitoneal dose; type: functional; in short: as §1
[5] = tested on: Mus musculus; test: Anticonvulsant activity was determined as percentage of block of the hind-limb tonic-extensor seizure caused by application of an electric shock to mice via corneal electrodes at 60 min by 200 mg/kg peroral dose; type: functional; details: route oral; in short: as §1
[6] = tested on: Mus musculus; test: Percentage block of the hind-limb tonic-extensor seizure was determined after application of an electric shock to mice for 30 min followed by 200 mg/kg peroral dose; type: functional; details: route oral; in short: as §1
[7] = tested on: Mus musculus; test: Anticonvulsant activity was determined as percentage of block of the hind-limb tonic-extensor seizure caused by application of an electric shock to mice via corneal electrodes at 30 min by 100 mg/kg intraperitoneal dose; type: functional; in short: as §1
[8] = tested on: Mus musculus; test: Anticonvulsant activity was determined as percentage of block of the hind-limb tonic-extensor seizure caused by application of an electric shock to mice via corneal electrodes at 120 min by 200 mg/kg peroral dose; type: functional; details: route oral; in short: as §1
[9] = tested on: Mus musculus; test: Anticonvulsant activity was determined as percentage of block of the hind-limb tonic-extensor seizure caused by application of an electric shock to mice via corneal electrodes at 240 min by 100 mg/kg intraperitoneal dose; type: functional; in short: as §1
[10] = tested on: Mus musculus; test: Anticonvulsant activity by using a standard maximal electroshock test (MES) in mice, by intraperitoneal administration of the compound; type: functional; details: ip; in short: as §1
[11] = tested on: Mus musculus; test: Percentage block of the hind-limb tonic-extensor seizure was determined after application of an electric shock to mice for 60 min followed by 200 mg/kg peroral dose; type: functional; details: route oral
In short: (§2)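 Mouse MES test: supramaximal seizure from a 50-mA current (60 Hz, 0.20-s) through corneal electrodes. […] Ten mice per time point. Compound given in aqueous solution or in suspension in ca. 0.1% Tween 80 and distilled water. Free food and water except during testing.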

[12] = tested on: Mus musculus; test: Percentage block of the hind-limb tonic-extensor seizure was determined after application of an electric shock to mice for 240 min followed by 200 mg/kg peroral dose; type: functional; details: route oral; in short: as §1
[13] = tested on: Mus musculus; test: Percentage block of the hind-limb tonic-extensor seizure was determined after application of an electric shock to mice for 120 min followed by 100 mg/kg intraperitoneal dose; type: functional; in short: as §1
[14] = tested on: Mus musculus; test: Percentage block of the hind-limb tonic-extensor seizure was determined after application of an electric shock to mice for 30 min followed by 100 mg/kg intraperitoneal dose; type: functional; in short: as §1
[15] = tested on: Mus musculus; test: Percentage block of the hind-limb tonic-extensor seizure was determined after application of an electric shock to mice for 120 min followed by 200 mg/kg peroral dose; type: functional; details: route oral; in short: as §1
[16] = tested on: Mus musculus; test: Percentage block of the hind-limb tonic-extensor seizure was determined after application of an electric shock to mice for 60 min followed by 100 mg/kg intraperitoneal dose; type: functional; in short: as §1
[17] = tested on: Mus musculus; test: Percentage block of the hind-limb tonic-extensor seizure was determined after application of an electric shock to mice for 240 min followed by 100 mg/kg intraperitoneal dose; type: functional; in short: as §1
[18] = tested on: Mus musculus; test: Anticonvulsant activity by using a standard maximal electroshock test (MES) in mice, by intraperitoneal administration of the compound; Range 50-100 mg/kg; type: functional; details: ip; in short: as §1
[19] = tested on: Mus musculus; test: Percentage block of the hind-limb tonic-extensor seizure was determined after application of an electric shock to mice for 240 min followed by 40 mg/kg peroral dose; type: functional; details: route oral; in short: as §1
[20] = tested on: Mus musculus; test: Percentage block of the hind-limb tonic-extensor seizure was determined after application of an electric shock to mice for 30 min followed by 40 mg/kg peroral dose; type: functional; details: route oral; in short: as §1
[21] = tested on: Mus musculus; test: Percentage block of the hind-limb tonic-extensor seizure was determined after application of an electric shock to mice for 60 min followed by 40 mg/kg peroral dose; type: functional; details: route oral; in short: as §2
[22] = tested on: Mus musculus; test: Percentage block of the hind-limb tonic-extensor seizure was determined after application of an electric shock to mice for 120 min followed by 40 mg/kg peroral dose; type: functional; details: route oral; in short: as §1
[23] = tested on: Mus musculus; test: Percentage block of the hind-limb tonic-extensor seizure was determined after application of an electric shock to mice for followed by 200 mg/kg peroral dose; details: route oral
[24] = tested on: Mus musculus; test: Anticonvulsant activity by using a standard maximal electroshock test (MES) in mice, by 200 mg/kg peroral administration of the compound; I=inactive, 0-10% block; type: functional, organism-based; set-up: dose 200 mg/kg; in short: as §1
[25] = tested on: Mus musculus; test: Anticonvulsant activity by using a standard maximal electroshock test (MES) in mice, by 100 mg/kg intraperitoneal administration of the compound; I=inactive, 0-10% block; type: functional, organism-based; set-up: dose 100 mg/kg; in short: as §1
[26] = tested on: Mus musculus; test: Percentage block of the hind-limb tonic-extensor seizure was determined after application of an electric shock to mice for 120 min followed by 15 mg/kg peroral dose; type: functional; details: route oral; in short: as §1
[27] = tested on: Mus musculus; test: Percentage block of the hind-limb tonic-extensor seizure was determined after application of an electric shock to mice for 60 min followed by 10 mg/kg intraperitoneal dose; type: functional; in short: as §1
[28] = tested on: Mus musculus; test: Percentage block of the hind-limb tonic-extensor seizure was determined after application of an electric shock to mice for 30 min followed by 15 mg/kg peroral dose; type: functional; details: route oral; in short: as §1
[29] = tested on: Mus musculus; test: Percentage block of the hind-limb tonic-extensor seizure was determined after application of an electric shock to mice for 240 min followed by 15 mg/kg peroral dose; type: functional; details: route oral; in short: as §1
[30] = tested on: Mus musculus; test: Percentage block of the hind-limb tonic-extensor seizure was determined after application of an electric shock to mice for 60 min followed by 15 mg/kg peroral dose; type: functional; details: route oral; in short: as §2
[31] = tested on: Mus musculus; test: Percentage block of the hind-limb tonic-extensor seizure was determined after application of an electric shock to mice for 30 min followed by 10 mg/kg intraperitoneal dose; type: functional; in short: as §1
[32] = tested on: Mus musculus; test: Percentage block of the hind-limb tonic-extensor seizure was determined after application of an electric shock to mice for 240 min followed by 10 mg/kg intraperitoneal dose; type: functional; in short: as §1
[33] = tested on: Mus musculus; test: Percentage block of the hind-limb tonic-extensor seizure was determined after application of an electric shock to mice for 120 min followed by 10 mg/kg intraperitoneal dose; type: functional; in short: as §1
[34] = tested on: Mus musculus; test: Percentage block of the hind-limb tonic-extensor seizure was determined after application of an electric shock to mice for 30 min followed by 50 mg/kg intraperitoneal dose; type: functional; in short: as §1
[35] = tested on: Mus musculus; test: LD50 of compound after ip administration after 24 hrs was determined; type: functional
[36] = tested on: Mus musculus; test: Anticonvulsant activity by using a standard maximal electroshock test (MES) in mice by intraperitoneal administration of the compound; type: functional; details: ip; in short: as §1
[37] = tested on: Mus musculus; test: Percentage block of the hind-limb tonic-extensor seizure was determined after application of an electric shock to mice for 120 min followed by 100 mg/kg peroral dose; type: functional; details: route oral; in short: as §1
[38] = tested on: Mus musculus; test: Percentage block of the hind-limb tonic-extensor seizure was determined after application of an electric shock to mice for 60 min followed by 100 mg/kg peroral dose; type: functional; details: route oral; in short: as §2
[39] = tested on: Mus musculus; test: Neurotoxic dose ED50 after po administration in mice at 4 hrs was determined; type: functional
In short: (§3)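 Neurotoxicity measured in mice with the rotoreel test after oral dosing. TD50 is the neurotoxic dose ED50, read at 1 h (peak time for TD50) and at 4 h (approximate peak time for the MES ED50). Compound was given as an aqueous solution or as a suspension in about 0.1% Tween 80 in distilled water. Animals had free access to food and water except during testing.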

[40] = tested on: Mus musculus; test: Percentage block of the hind-limb tonic-extensor seizure was determined after application of an electric shock to mice for 120 min followed by 50 mg/kg intraperitoneal dose; type: functional; in short: as §1
[41] = tested on: Mus musculus; test: Percentage block of the hind-limb tonic-extensor seizure was determined after application of an electric shock to mice for 60 min followed by 50 mg/kg intraperitoneal dose; type: functional; in short: as §2
[42] = tested on: Mus musculus; test: Percentage block of the hind-limb tonic-extensor seizure was determined after application of an electric shock to mice for 240 min followed by 100 mg/kg peroral dose; type: functional; details: route oral; in short: as §1
[43] = tested on: Mus musculus; test: Percentage block of the hind-limb tonic-extensor seizure was determined after application of an electric shock to mice for 30 min followed by 100 mg/kg peroral dose; type: functional; details: route oral; in short: as §1
[44] = tested on: Mus musculus; test: Neurotoxic dose ED50 after po administration in mice at 1 hrs was determined; type: functional; in short: as §3
[45] = tested on: Mus musculus; test: Percentage block of the hind-limb tonic-extensor seizure was determined after application of an electric shock to mice for 240 min followed by 50 mg/kg intraperitoneal dose; type: functional; in short: as §1

NS(=O)(=O)OCC1COC2(CCCCC2)O1 (configuration not stated)
Block [1]: 10%
Block [2]: 10%
ED50 [3]: ~150 mg/kg
Block [4]: 0%
Block [5]: 30%
Block [6]: 70%
Block [7]: 30%
Block [8]: 20%
Block [9]: 0%
ED50 [10]: 169 mg/kg

CNS(=O)(=O)OC[C@@]12OC[C@H]3OC(C)(C)OC3C1OC(C)(C)O2 (some centres not stated)
Block [11]: 70%
ED50 [3]: 200 mg/kg
Block [12]: 100%
Block [13]: 80%
Block [14]: 30%
Block [15]: 100%
Block [16]: 90%
Block [6]: 20%
Block [17]: 30%
ED50 [18]: 50 mg/kg

NS(=O)(=O)Cc1noc2ccccc12 [ZONISAMIDE]
Block [19]: 50%
Block [20]: 20%
Block [21]: 40%
Block [22]: 40%

CC1(C)C2CCC(COS(N)(=O)=O)C1C2 (configuration not stated)
Block [23]: 10%
ED50 [24]: inactive
Block [12]: 0%
Block [13]: 0%
Block [14]: 10%
Block [15]: 10%
Block [16]: 10%
Block [6]: 10%
ED50 [25]: inactive
Block [17]: 0%

O=C1NC(=O)C(c2ccccc2)(c2ccccc2)N1 [PHENYTOIN]
Block [26]: 70%
Block [27]: 60%
ED50 [3]: 10 mg/kg
Block [28]: 50%
Block [29]: 30%
Block [30]: 80%
Block [31]: 60%
Block [32]: 70%
ED50 [10]: 10 mg/kg
Block [33]: 80%

CC1(C)O[C@@H]2[C@@H](CO[C@@]3(COS(N)(=O)=O)OC(C)(C)O[C@@H]23)O1 [TOPIRAMATE]
Block [34]: 20%
LD50 [35]: > 1000 mg/kg
ED50 [3]: 61 mg/kg
ED50 [36]: 64 mg/kg
Block [37]: 80%
Block [38]: 80%
TD50 [39]: 1100 mg/kg
Block [40]: 70%
Block [41]: 60%
Block [42]: 100%
Block [43]: 40%
TD50 [44]: 407 mg/kg
Block [45]: 50%
